# Results from publication PMC2995081 (Nucleic Acids Research, 2010).
# Legend:
# GST-Mdm2 RING domain [1] = target: GST-Mdm2 RING domain (Homo sapiens, UniProt Q00987); assay: ATP binding competition assay; settings: for binding to Mdm2 (displacement of bound γ-32P ATP): Mdm2(400–484), Nebularine: concentration range up to 1 mM
# GST-Mdm2 RING domain [2] = assay: ATP binding competition assay; set-up: species or system human; settings: Mdm2(410–491) with eight lysines mutated to alanine (8 KA, Mdm2-NoLS)
# GST-Mdm2(400–491) = GST-Mdm2(400–491) (Homo sapiens, UniProt Q00987); assay: Isothermal titration calorimetry; format: binding; settings: 2 mM ATP titrated into 100 nM GST-Mdm2(400–491), single-site isotherm
# How it was run: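 GST-Mdm2(400–491) was expressed in E. coli BL21 (16 h induction at 25°C) and purified on glutathione-Sepharose. In assay buffer (100 mM Tris-HCl pH 7.0, 100 mM NaCl, 10 mM MgCl2, 2 mM DTT), 2 mM ATP or GTP was injected into 100 nM protein over twenty injections. Buffer-alone heat of dilution was subtracted, and data were fitted to a single-site isotherm. Four independent measurements were made.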
# GST-Mdm2(400–491), sequence (Q00987 400-491): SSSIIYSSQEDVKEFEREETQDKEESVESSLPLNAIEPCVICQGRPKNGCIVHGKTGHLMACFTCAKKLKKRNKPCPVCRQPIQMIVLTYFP
binding to Mdm2 (displacement of bound γ-32P ATP) (GST-Mdm2 RING domain [1]),"dissociation constant (Kd) (GST-Mdm2 RING domain [1]; GST-Mdm2(400–491), competition of γ-32P ATP)",Kd (GST-Mdm2 RING domain [2]),Kd (GST-Mdm2(400–491)),Structure (SMILES)
completely abrogated the binding,–,–,–,"Nc1ncnc2c1ncn2[C@H]1C[C@H](O)[C@@H](CO)O1 [2′ deooxyadenosine, 2′deoxyadenosine]"
–,low micromolar range,low micromolar range,4 µM,"Nc1ncnc2c1ncn2[C@@H]1O[C@H](COP(=O)(O)OP(=O)(O)OP(=O)(O)O)[C@@H](O)[C@H]1O [ATP, adenosine triphosphate]"
did not bind,–,–,–,"Nc1nc(F)nc2c1ncn2[C@@H]1O[C@H](CO)[C@@H](O)[C@@H]1O [F-Ara-A, Fludarabine]"
no binding,–,–,–,OC[C@H]1O[C@@H](n2cnc3cncnc32)[C@H](O)[C@@H]1O [Nebularine]
